Shown are actives, neighbours in structure and some others; about 3.4% of the full set was active somewhere.
M1 antag = antagonists of human M1 muscarinic receptor; actives 1.3% (n = 360,000); P11229; CHO-K1 hM1, Fluo-8 calcium fluorescence, ACh EC80 antagonist; inhibition, % at 3 µM;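 active means percent inhibition above its own plate's cutoff, namely the mean of that plate's compound wells plus 3 SD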;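 further: peak over basal fluorescence ratio during 140 s after agonist addition; 0% = ACh EC80 plus DMSO and 100% = DMSO alone without agonist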
CHRM1 agonist = agonists of human M1 muscarinic receptor | CHO-K1 hM1, Fluo-8 calcium fluorescence, agonist mode; 0% DMSO, 100% acetylcholine EC100 | P11229 | activation, % at 3 µM | actives 0.33% (n = 360,000);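 active means activation above the run's mean compound activation plus 3 SD, cut at about 16% in these data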;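 further: peak over basal fluorescence ratio within a 140 s kinetic read after compound addition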
CHRM1 PAM = positive allosteric modulators of human M1 muscarinic receptor; activation, % at 3 µM; CHO-K1 hM1, Fluo-8 calcium fluorescence, ACh EC20; 0% = ACh EC20, 100% = maximal ACh; P11229; actives 0.088% (n = 360,000); in the data active means activation above about 19%, passing the limit was not always enough
TAAR1 antagonist = human TAAR1 antagonism; inhibition, % at 3 µM; AID 624466; actives 1.5% (n = 360,000); Q96RJ0; CHO RD-HGA16 TAAR1, Fluo-8 calcium fluorescence, antagonist;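 active means inhibition above a per-plate cutoff, the mean inhibition of test compounds on that plate plus 3 SD, cut at about 49% in these data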;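 further: 0% = DMSO plus EC80 beta-PEA response and 100% = DMSO alone without agonist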
Target sequence (Q96RJ0 whole entry, looked up): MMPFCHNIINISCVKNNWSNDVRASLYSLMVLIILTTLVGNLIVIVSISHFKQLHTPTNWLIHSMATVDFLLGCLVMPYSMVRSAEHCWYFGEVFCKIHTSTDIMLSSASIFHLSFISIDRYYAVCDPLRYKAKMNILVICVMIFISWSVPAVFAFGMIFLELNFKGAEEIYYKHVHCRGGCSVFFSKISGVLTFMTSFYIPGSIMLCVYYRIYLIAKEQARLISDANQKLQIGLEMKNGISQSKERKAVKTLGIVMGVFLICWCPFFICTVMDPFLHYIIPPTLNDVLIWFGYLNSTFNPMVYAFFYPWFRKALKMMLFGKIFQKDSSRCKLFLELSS
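Test system: RD-HGA16 CHO cells with stable hTAAR1 and Gα16 / Probe or stimulus: EC80 β-phenethylamine stimulus / Times: seeding 17-24 h prior, 75-min 37 °C, 30-min RT dye loading / Detection: Fluo-8 calcium-sensitive fluorescence / Read-out basis: % inhibition scaled between DMSO and EC80 PEA controls / Repeats: singlicate, one well per test compound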
TAAR1 ag = agonists of human TAAR1; Q96RJ0; CHO RD-HGA16 TAAR1, Fluo-8 calcium fluorescence; vehicle wells 0%, saturating PEA agonist 100%; activation, % at 3 µM; actives 0.99% (n = 360,000); AID 624467;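 active means activation above the mean activation of all test compounds in the run plus 3 SD, cut at about 38% in these data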
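Test system: RD-HGA16 (CHO) cells co-expressing Gα16 and hTAAR1 / Benchmarks: DMSO vehicle as 0%, PEA at EC100 as 100% / Repeats: no replicates (n 1) / Measure: % activation from peak over basal fluorescence ratio, DMSO-to-PEA scaled / Timing: 17-24 h plating, Fluo-8 75 min 37 °C, 30 min RT / Technique: kinetic Fluo-8 calcium fluorescence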
nonsel antag count = nonselective antagonist in TAAR1 antagonist counter-screen. shares compounds with TAAR1 antagonist. counterscreen cell line, calcium fluorescence, antagonist mode. inhibition, % at 3 µM. actives 77% (n = 2,400); in the data active means inhibition above about 22%;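 further: CHO-Ga16 host cells stimulated with ATP at an EC80 level; 0% = agonist EC80 plus vehicle and 100% = vehicle without agonist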
TAAR1 antag conf = confirmation of human TAAR1 antagonists; inhibition, % at 3 µM; shares compounds with TAAR1 antagonist; actives 40% (n = 2,400); TAAR1-expressing cells, fluorescence antagonist read-out; in the data active means inhibition above about 49%;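 further: CHO-Ga16 host cells challenged with agonist PEA near its EC80; 0% = agonist at EC80 plus vehicle and 100% = vehicle with no agonist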
Ga16 ag counter = counter-screen for TAAR1 antagonists: nonselective Ga16 agonists. activation, % at 3 µM. shares compounds with TAAR1 antagonist. AID 651953. actives 18% (n = 2,400). Ga16-expressing cells, calcium fluorescence, agonist counterscreen; in the data active means activation above about 12%;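 further: 0% = vehicle wells and 100% = saturating stimulus response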
TAAR1 ag counter = TAAR1 agonism, antagonist counter-screen; shares compounds with TAAR1 antagonist; hTAAR1 cell line, fluorescence activation, agonist mode; activation, % at 3 µM; actives 2% (n = 2,400); AID 651955; in the data active means activation above about 37%;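 further: CHO cells stably expressing TAAR1 with calcium dye readout; 0% = DMSO vehicle and 100% = full agonist response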
The depositor's hits bear a star; . = not tested or not shown.

SMILES	M1 antag	CHRM1 agonist	CHRM1 PAM	TAAR1 antagonist	TAAR1 ag	nonsel antag count	TAAR1 antag conf	Ga16 ag counter	TAAR1 ag counter
Cc1nc2ccc3nc(NC(=O)C4COc5ccccc5O4)sc3c2s1 (stereo unspecified)	-9	-1	1	61*	1	29*	30	2	1
CSc1ccccc1C(=O)NCc1ccc(F)cc1	-7	-7	10	14	0	.	.	.	.
COc1cc2cnc(-c3ccccc3)c(-c3cccc(C(F)(F)F)c3)c2cc1OC	6	-7	-4	51*	9	15	19	2	2
COc1ccc(-c2cc(C(=O)N3CCCC3)c3ccccc3n2)cc1	-13	2	10	16	7	.	.	.	.
Cc1cc(Br)ccc1NC(=S)N1CCOCC1	-7	-3	-1	-25	2	.	.	.	.
c1ccc(-c2nc3ccccc3nc2-c2ccc(CN3CCC(c4nc5ccccc5[nH]4)CC3)cc2)cc1	.	.	.	53*	17	34*	45	16*	35
CCC(C(=O)NC1CCCCC1)n1c(SCc2cccc(C)c2)nc2ccncc21 (stereo unspecified)	28	-11	-29	-15	0	.	.	.	.
O=C(O)c1ccc(N/N=C/c2ccc(OC(=O)c3cccc(Cl)c3)cc2)cc1	-7	-3	-2	84*	20	48*	60*	8	13
COC(=O)c1cc2c(C)cc3ccc(C)cn3c-2c1C(=O)OC	4	-3	-4	-5	4	.	.	.	.
O=C1CN(C(=O)COC(=O)[C@@H]2CCCN2S(=O)(=O)c2ccc(Cl)cc2)c2ccccc2N1	-25	5	15	-3	3	.	.	.	.
O=C(/C=C/c1cn(-c2ccccc2)nc1-c1cccnc1)N1CCCCC1	3	-4	5	10	5	.	.	.	.
S=c1[nH]nc(CCc2ccccc2)n1Cc1ccccc1	25	-6	-19	12	4	.	.	.	.
Cc1nn(-c2ccccn2)c2nc(-c3cccs3)cc(C(=O)NCc3ccco3)c12	-8	-2	5	60*	14	32*	49*	5	4
C=CC[C@H](CC(=O)N(CCO)Cc1ccccc1)C(=O)N[C@@H](COC(=O)[C@H](CC=C)CC(=O)OC(C)(C)C)Cc1c[nH]c2ccccc12	17	-5	-9	69*	14	30*	42	5	3
Cc1cccc(NC(=O)c2sc3nc(-c4ccccc4)cn3c2C)n1	-2	4	-6	46	12	.	.	.	.
CC(C)[C@H](NC(=O)OC(C)(C)C)c1cc(C(=O)N2CCOCC2)c(N)s1	.	.	.	-4	-1	.	.	.	.
CCCCCc1c(-c2ccc(Cl)cc2)ncn1CCc1ccccc1OC	.	.	.	19	28	.	.	.	.
CC(C)(C)N(Cc1ccccc1)C(=O)COC(=O)c1ccccc1SCC(=O)N1CCCC1	-1	3	-2	61*	6	21	43	9	11
COc1ccccc1NS(=O)(=O)c1cc(C(=O)NCc2cccnc2)ccc1C	-26	1	16	-7	4	.	.	.	.
CN(C)CCN(C(=O)/C=C/c1cccs1)c1nc2c(F)cc(F)cc2s1	0	-6	6	56*	32	15	16	4	9
COc1ccc(CCNC(=O)CCCCCN2C(=O)[C@@H]3Cc4ccccc4CN3C2=O)cc1OC	-11	-7	-2	-7	2	.	.	.	.
CCCCC(=O)Nc1ccc(C(=O)Nc2ccc(S(=O)(=O)N3CCCC3)cc2)cc1	-8	0	0	.	.	12	.	6	.
COc1ccc(NC(=O)C2(C)CCN2C(=O)c2ccccc2CCc2ccccc2)cc1OC (stereo unspecified)	15	-2	-8	65*	5	18	43	6	16
Cc1ccc(-c2cc(C(=O)N3N=C(C(F)F)CC3(O)C(F)F)c3ccccc3n2)cc1C (stereo unspecified)	2	5	8	-3	9	.	.	.	.
Cc1ccc2nc(-c3cccc(Br)c3)c(Cc3ccccc3)n2c1	-31	0	10	-11	0	.	.	.	.
SMILES	M1 antag	CHRM1 agonist	CHRM1 PAM	TAAR1 antagonist	TAAR1 ag	nonsel antag count	TAAR1 antag conf	Ga16 ag counter	TAAR1 ag counter
Cc1ccc(-c2cc(C(=O)N3CCN(c4ccccc4O)CC3)c3ccccc3n2)cc1	-1	0	4	62*	7	36*	44	6	2
C#CCC1c2ccccc2CCN1CC=C (stereo unspecified)	.	.	.	-3	2	.	.	.	.
Cc1cccc(N2CCN(C(=O)C3CCN(S(=O)(=O)c4cccc5cccnc45)CC3)CC2C)c1 (stereo unspecified)	26	-1	-20	75*	15	28*	54*	11	9
COCCN1Cc2cccc(C(=O)Nc3ccc(-c4nc5ccccc5[nH]4)cc3)c2C1=O	4	0	-1	9	5	.	.	.	.
NC(=O)C1CCN(C(=O)c2cc(-c3ccc(Cl)s3)nc3ccccc23)CC1	9	7	4	60*	12	32*	44	11	13
Cc1cccc(C)c1NC(=O)C(c1ccccc1)n1c(-c2ccccc2)nc2ccccc21 (stereo unspecified)	.	.	.	-3	-1	.	.	.	.
CC(C)(C)OC(=O)NCc1ccc(CNC(=O)c2nc[nH]c2C(=O)NCc2ccc(CNC(=O)OC(C)(C)C)cc2)cc1	2	-1	-3	43	8	.	.	.	.
C[C@]12CC[C@H](O)CC1=C[C@H](O)C1C2CC[C@@]2(C)C1CC[C@@]2(O)C#Cc1ccc(CN)cc1 (stereo partly specified)	3	-8	-4	-18	3	.	.	.	.
Cc1cccc(-c2cnc(C(O)Cc3ccccc3)[nH]2)c1 (stereo unspecified)	-4	-1	6	-16	3	.	.	.	.
O=C(Nc1ccc(COc2ccccc2)cc1)c1cccc([N+](=O)[O-])c1	2	-4	-1	60*	28	28*	68*	11	27
O=[N+]([O-])c1ccc(Cl)c(CN2CCN(c3ncccn3)CC2)c1	-27	-8	15	-6	2	.	.	.	.
CCn1c(=NC(=O)c2cccc(N3C(=O)CCC3=O)c2)sc2c(C)ccc(OC)c21	7	0	-3	60*	12	30*	47	6	6
CCOC(=O)C1=C(COC(=O)/C=C/c2ccccc2)NC(=O)NC1C (stereo unspecified)	19	0	-9	63*	19	25*	46	10	11

Compound activity (PubChem)
